Data set [1] concerns the target T1, integrin αvβ3 (Mus musculus, UniProt O54890+P43406).
T1 sequence (P43406 31-885 limits assumed): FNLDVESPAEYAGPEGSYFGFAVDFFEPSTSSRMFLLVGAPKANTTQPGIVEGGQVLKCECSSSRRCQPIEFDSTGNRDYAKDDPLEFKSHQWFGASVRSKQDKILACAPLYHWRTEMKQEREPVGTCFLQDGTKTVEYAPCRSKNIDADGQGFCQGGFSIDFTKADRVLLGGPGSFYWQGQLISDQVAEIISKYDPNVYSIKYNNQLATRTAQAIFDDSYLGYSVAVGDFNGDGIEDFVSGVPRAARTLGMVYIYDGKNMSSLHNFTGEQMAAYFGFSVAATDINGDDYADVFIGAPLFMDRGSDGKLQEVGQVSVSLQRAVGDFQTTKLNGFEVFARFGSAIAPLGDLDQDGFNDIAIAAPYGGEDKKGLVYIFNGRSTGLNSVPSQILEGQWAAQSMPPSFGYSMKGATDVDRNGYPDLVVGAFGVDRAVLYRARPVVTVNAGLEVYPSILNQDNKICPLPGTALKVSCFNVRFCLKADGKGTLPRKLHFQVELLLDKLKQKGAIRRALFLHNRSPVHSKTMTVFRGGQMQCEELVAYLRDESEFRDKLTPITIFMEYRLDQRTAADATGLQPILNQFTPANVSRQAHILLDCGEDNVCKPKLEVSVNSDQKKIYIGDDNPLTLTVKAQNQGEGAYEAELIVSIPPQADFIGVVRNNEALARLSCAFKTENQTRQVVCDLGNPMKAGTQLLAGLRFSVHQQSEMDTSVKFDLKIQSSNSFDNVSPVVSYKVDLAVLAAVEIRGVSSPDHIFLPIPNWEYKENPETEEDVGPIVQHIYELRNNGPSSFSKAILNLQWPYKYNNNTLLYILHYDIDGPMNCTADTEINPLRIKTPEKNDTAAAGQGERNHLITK
T1 sequence (P43406 887-1044 partner limits assumed): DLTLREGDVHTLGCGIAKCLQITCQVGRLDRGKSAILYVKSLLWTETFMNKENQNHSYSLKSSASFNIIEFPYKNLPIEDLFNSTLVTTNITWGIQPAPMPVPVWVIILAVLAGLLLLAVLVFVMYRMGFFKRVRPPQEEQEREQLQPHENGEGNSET
T1 sequence (O54890 26-787): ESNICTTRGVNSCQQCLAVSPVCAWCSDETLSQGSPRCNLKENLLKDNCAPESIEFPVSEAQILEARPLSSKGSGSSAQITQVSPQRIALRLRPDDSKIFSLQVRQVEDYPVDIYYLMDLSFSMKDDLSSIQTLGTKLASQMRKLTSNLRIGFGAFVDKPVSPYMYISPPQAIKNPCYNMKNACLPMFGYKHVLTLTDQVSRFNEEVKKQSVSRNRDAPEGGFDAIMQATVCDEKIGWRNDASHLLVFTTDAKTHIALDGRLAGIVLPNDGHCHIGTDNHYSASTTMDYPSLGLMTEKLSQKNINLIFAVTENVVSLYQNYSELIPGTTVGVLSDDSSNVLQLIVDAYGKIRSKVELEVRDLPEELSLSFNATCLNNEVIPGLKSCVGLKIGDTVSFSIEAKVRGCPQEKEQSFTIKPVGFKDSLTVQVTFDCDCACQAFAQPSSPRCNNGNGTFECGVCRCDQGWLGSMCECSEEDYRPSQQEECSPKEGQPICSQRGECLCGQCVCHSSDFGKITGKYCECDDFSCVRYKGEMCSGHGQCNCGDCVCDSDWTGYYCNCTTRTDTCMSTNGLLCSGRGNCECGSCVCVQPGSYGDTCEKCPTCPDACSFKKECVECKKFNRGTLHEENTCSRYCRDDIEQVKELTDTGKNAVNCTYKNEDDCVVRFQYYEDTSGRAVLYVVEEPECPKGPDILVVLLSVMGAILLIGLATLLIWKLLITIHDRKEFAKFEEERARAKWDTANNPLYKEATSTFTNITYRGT
In kind it is binding. To be noted: frozen fibrotic liver sections, severe CCl4 and BDL models, immunofluorescence. The procedure, abridged: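 Liver fibrosis was induced in 10-week-old male CD1 mice with CCl4, 0.2 mL/kg as 1:5 CCl4:olive oil, i.p. twice weekly for up to 12 weeks. Other mice had the common bile duct transected via midline laparotomy and were killed after 3 weeks. Frozen liver sections were co-stained with a FITC-labelled dimeric RGD peptide probe and α-SMA and CD68 antibodies to assess co-localization.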

Data set [2] addresses integrin αvβ3 (Homo sapiens, UniProt P05106+P06756). In kind it is binding. The following applies: advanced fibrosis human liver frozen sections, immunofluorescence. An outline of the steps:
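Snap-frozen liver sections came from patients with staged fibrosis (F1–F3, n=3 each) and from normal livers. Advanced-fibrosis sections were stained with a FITC-labelled PEG4-linked dimeric cyclic RGD peptide probe (green), plus CD68 or α-SMA (red). Co-localization was read by fluorescence microscopy at original magnification 100X.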

The nature of data set [3]: Serum ALT and AST in CCl4-treated mice. In kind it is in vivo, mouse. The following applies: CCl4 0.2 mL/kg i.p. twice per week, 6 weeks (mild), mean ± SEM.
Data set [4] concerns TGF-β1. Kind of data set: Hepatic TGF-β1 mRNA by RT-PCR in CCl4-treated mice. In kind it is in vivo, mouse. To be noted: compared to control. The procedure, abridged: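 Male CD1 mice, 10 weeks old, given CCl4 at 0.2 mL/kg (1:5 in olive oil) i.p. twice weekly; controls received olive oil only. Hepatic TGF-β1 mRNA was measured by RT-PCR and expressed as relative mRNA level by the ΔΔCT method. Values are mean ± SEM, n = 3–6, compared by one-way ANOVA with Tukey's post hoc test.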

Chain of integrin αvβ3 (Homo sapiens, UniProt P05106+P06756) (P06756 31-889 limits assumed): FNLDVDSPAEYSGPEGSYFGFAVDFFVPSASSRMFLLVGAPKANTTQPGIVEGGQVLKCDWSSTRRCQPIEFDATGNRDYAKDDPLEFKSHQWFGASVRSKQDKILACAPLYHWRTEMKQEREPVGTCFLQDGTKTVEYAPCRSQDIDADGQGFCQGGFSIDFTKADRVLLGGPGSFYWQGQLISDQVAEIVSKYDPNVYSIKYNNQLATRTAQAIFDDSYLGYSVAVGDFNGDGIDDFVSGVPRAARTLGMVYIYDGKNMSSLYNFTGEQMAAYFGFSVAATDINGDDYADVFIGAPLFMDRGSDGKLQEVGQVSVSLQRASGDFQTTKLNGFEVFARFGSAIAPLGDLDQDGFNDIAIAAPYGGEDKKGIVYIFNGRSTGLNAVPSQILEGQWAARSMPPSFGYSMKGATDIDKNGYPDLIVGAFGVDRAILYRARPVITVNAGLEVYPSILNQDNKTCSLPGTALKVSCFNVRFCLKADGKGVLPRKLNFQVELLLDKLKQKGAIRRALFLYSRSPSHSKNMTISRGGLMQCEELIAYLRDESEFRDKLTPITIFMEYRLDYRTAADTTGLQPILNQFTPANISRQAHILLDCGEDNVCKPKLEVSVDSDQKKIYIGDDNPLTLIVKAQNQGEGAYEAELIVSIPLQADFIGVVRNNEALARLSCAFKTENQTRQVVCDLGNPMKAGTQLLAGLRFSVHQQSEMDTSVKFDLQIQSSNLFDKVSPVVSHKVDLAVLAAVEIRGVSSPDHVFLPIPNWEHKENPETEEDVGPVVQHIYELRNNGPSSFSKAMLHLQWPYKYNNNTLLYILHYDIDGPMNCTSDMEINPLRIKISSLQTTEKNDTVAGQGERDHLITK
Chain of integrin αvβ3 (Homo sapiens, UniProt P05106+P06756) (P06756 891-1048 partner limits assumed): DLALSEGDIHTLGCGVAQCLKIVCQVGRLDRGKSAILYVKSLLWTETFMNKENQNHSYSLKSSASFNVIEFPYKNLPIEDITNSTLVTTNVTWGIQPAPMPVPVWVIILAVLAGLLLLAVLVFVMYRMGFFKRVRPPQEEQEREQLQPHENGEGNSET
Chain of integrin αvβ3 (Homo sapiens, UniProt P05106+P06756) (P05106 27-788): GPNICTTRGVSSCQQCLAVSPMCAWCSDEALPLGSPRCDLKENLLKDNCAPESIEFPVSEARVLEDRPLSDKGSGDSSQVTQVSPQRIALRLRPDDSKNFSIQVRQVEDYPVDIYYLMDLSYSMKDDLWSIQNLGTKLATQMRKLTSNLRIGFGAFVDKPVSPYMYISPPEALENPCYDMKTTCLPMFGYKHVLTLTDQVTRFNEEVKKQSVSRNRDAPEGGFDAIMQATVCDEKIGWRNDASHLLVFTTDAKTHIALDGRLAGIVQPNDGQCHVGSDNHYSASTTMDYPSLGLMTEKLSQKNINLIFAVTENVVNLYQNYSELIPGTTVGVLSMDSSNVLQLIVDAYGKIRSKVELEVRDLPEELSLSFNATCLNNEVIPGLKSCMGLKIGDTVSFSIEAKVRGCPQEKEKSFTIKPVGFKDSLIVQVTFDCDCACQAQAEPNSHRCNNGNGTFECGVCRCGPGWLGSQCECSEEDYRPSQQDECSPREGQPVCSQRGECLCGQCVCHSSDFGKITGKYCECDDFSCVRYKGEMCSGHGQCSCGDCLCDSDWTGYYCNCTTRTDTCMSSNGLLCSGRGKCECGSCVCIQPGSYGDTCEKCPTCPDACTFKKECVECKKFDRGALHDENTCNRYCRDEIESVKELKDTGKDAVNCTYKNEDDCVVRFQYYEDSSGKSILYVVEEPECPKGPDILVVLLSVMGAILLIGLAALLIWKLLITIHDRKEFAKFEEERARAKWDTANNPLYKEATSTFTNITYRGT

As to FITC-E(PEG4-RGDfK)2 [FITC-RGD2], in data set [1], the “co-localization with CD68” value was “little co-localization” and the “co-localization with α-SMA” value is “high co-localization”. In data set [2], the “co-localization with CD68” value is recorded as “low co-localization” and the “co-localization with α-SMA” value is “high co-localization”.

As for `ClC(Cl)(Cl)Cl` [CCl4, carbon-tetrachloride], the “serum ALT” value in data set [3] (sham 20.66±1.383) turned out to be 96.22±18.5. In data set [3] (sham 76.24±6.128), the “serum AST” value turned out to be 125.7±9.82. Besides, the figures for the “hepatic TGF-β1 mRNA level increase” value in data set [4] (6 weeks of CCl4 treatment) and in data set [4] (12 weeks of CCl4 treatment) were 2 fold and 8 fold, respectively.

Values taken from article PMC7363052 (Journal of hepatology, 2020).
